Measured values: PMC12519076 (RSC Advances, 2025)
Where two headings read alike, the source gives them in different places.

Tests used:
[1] = assay type: in vivo, mice; conditions: for Detection in the brain: oral administration; for Detection in plasma: mice sacrificed 12 h after food intake
In short: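 Male C57BL/6 mice, 7 weeks old, fed a high-fat diet with 1% w/w orange peel extract for 6 weeks, with 0.65% carnitine in drinking water. Tissues were homogenized under liquid nitrogen. Tissues, plasma (cardiac puncture, EDTA) and urine were extracted in methanol with 0.1% DMSO; taxifolin was the internal standard. Separation on a C30 column with a formic acid water/acetonitrile gradient; positive ESI, SRM. Values expressed as tissue–peel ratio.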

[2] = assay type: in vivo, mice; conditions: by number of metabolites identified
In short: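 Male C57BL/6 mice, from 7 weeks old, given high-fat chow containing 1% w/w orange peel extract for 6 weeks, with 0.65% carnitine in water. Methanol/0.1% DMSO extracts were run by UHPLC on a C30 column at 40 °C, 0.1% formic acid water/acetonitrile gradient 2–100% B, 0.2 mL min−1, with Q-Exactive Orbitrap detection. Metabolites were assigned to parent PMFs by key-ion patterns.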

[3] = following intraperitoneal administration; cited from earlier work
acetylcholinesterase = conditions: cortex and hippocampus; cited from earlier work
[4] = tested on: spatial learning impairments induced by Aβ1-42; conditions: oral administration for four weeks; cited from earlier work

Compound	Detection in the brain [1]	Detection in the liver [1]	Detection in plasma [1]	Detection in the testes ([1]; testes)	Detection in the kidney [1]	also measured
COc1ccc(-c2oc3c(OC)c(OC)c(OC)c(OC)c3c(=O)c2OC)cc1OC [PMF 5, 3,5,6,7,8,3′,4′-heptamethoxyflavone]	found	detected	detected	not detected	–	–
COc1ccc(-c2cc(=O)c3c(O)c(OC)c(OC)c(OC)c3o2)cc1OC [PMF 8, 5-hydroxy-6,7,8,3′,4′-pentamethoxyflavone]	not detected	detected	–	detected	detected	Extent of metabolism among the 11 PMFs [2]: most extensively metabolized; Feces-peel ratio relative to that of PMF 11 ([1]; feces): twice as high; Testes-to-peel ratio relative to the detected major PMFs 1 and 4 ([1]; testes): 10 to 14 times
COc1cc(-c2cc(=O)c3c(OC)c(OC)c(OC)c(OC)c3o2)ccc1O [4′-demethylnobiletin]	–	–	–	–	–	Detection in the brain [3]: detected in the brain
COc1ccc(-c2cc(=O)c3c(OC)c(OC)c(OC)c(OC)c3o2)cc1 [PMF 6, tangeretin]	found	detected	detected	not detected	detected	–
COc1ccc(-c2cc(=O)c3c(OC)c(OC)c(OC)c(OC)c3o2)cc1OC [PMF 3, nobiletin]	found	detected	detected	not detected	detected	Extent of metabolism among the 11 PMFs [2]: most extensively metabolized; Acetylcholinesterase activity (acetylcholinesterase): enhanced; Urine–peel ratio relative to other non-hydroxylated PMFs ([1]; urine): approximately two times higher; Effect on spatial learning impairments induced by Aβ1-42, Morris water maze test [4]: prevent spatial learning impairments
COc1ccc(-c2oc3c(OC)c(OC)c(OC)c(O)c3c(=O)c2OC)cc1OC [PMF 11, 5-hydroxy-3,6,7,8,3′,4′-hexamethoxyflavone]	not detected	not detected	–	–	–	–
COc1ccc(-c2oc3c(OC)c(OC)cc(O)c3c(=O)c2OC)cc1OC [PMF 9, 5-hydroxy-3,7,8,3′,4′-pentamethoxyflavone]	not detected	detected	–	–	–	–
COc1ccc(-c2cc(=O)c3cc(OC)c(OC)c(OC)c3o2)cc1OC [PMF 1, 6,7,8,3′,4′-pentamethoxyflavone]	found	–	detected	detected	–	–
COc1ccc(-c2cc(=O)c3c(OC)c(OC)c(OC)cc3o2)cc1OC [PMF 10, sinensetin]	found	detected	–	–	–	–
